Consider two compounds from ChEMBL document CHEMBL4406821, “Novel dual inhibitors targeting CDK4 and VEGFR2 synergistically suppressed cancer progression and angiogenesis” (Eur J Med Chem, 2019).

By inhibition is commonly meant the share of the control response that was lost under treatment. A word on the half-life: it is the time needed for the level to fall by half in the phase considered. Lower therefore signals rapid decline. In general, clearance refers to a measure of how efficiently the substance is removed, as volume per time. The low end stands for inefficient removal, the high end for efficient removal.

Active and inactive are the calls of the source.

The target of data set [1] is Serine/threonine-protein kinase PAK 6 (Homo sapiens) (UniProt Q9NQU5). Nature of the data set: Inhibition of recombinant human PAK6 (382 to end residues) at 1 uM using RRRLSFAEPG as substrate incubated for 40 mins in presence of [gamma-33P]-ATP by scintillation counting method relative to control.
Chain of Serine/threonine-protein kinase PAK 6 (Homo sapiens) (Q9NQU5 whole entry, looked up): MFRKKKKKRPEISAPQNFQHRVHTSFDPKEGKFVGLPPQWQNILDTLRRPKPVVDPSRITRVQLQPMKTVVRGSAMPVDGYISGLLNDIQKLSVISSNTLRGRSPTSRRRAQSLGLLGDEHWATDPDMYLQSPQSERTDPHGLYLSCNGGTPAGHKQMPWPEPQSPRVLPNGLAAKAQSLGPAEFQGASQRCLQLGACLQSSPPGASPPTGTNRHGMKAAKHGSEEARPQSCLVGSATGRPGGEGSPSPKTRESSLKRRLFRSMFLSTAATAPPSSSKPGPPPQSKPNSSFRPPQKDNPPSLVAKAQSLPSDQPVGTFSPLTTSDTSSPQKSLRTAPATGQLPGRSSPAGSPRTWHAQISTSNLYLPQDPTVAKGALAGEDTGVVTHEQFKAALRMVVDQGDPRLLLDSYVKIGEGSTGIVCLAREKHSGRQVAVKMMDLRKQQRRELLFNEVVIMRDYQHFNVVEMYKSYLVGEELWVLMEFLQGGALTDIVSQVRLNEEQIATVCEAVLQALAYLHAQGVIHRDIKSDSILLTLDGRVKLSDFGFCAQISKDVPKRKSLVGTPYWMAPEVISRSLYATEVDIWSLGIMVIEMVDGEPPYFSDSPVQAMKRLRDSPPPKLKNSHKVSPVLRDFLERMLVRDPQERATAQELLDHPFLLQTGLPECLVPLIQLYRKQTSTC
Data set [2] in a line: Toxicity in NOD/SCID BALB/c mouse xenografted with human SiHa cells assessed as toxic effects in brain at 40 mg/kg, po administered for 48 hrs by hematoxylin and eosin staining method. To be noted: in vivo. Format: organism-based. (In general: In xenograft studies the graft and the host belong to different species.)
Data set [3] concerns the target Phosphatidylinositol 4-phosphate 3-kinase C2 domain-containing subunit alpha (Homo sapiens) (UniProt O00443). Nature of the data set: Inhibition of recombinant human PI3KC2alpha (299 to end residues) at 1 uM using phosphatidylinositol as substrate incubated for 40 mins in presence of [gamma-33P]-ATP by scintillation counting method relative to control. Summed up: (§1)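 Tested at a single 1 uM in an outsourced commercial kinase-profiling panel, read as percent inhibition. Each value is the mean of two independent experiments.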

For data set [4], the target named is Tyrosine-protein kinase HCK (Homo sapiens) (UniProt P08631). Put plainly: Inhibition of recombinant activated human HCK (230 to 497 residues) at 1 uM using GGMEDIYFEFMGGKKK as substrate incubated for 40 mins in presence of [gamma-33P]-ATP by scintillation counting method relative to control. Summed up:
(§2)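 Kinase panel profiling at 1 μM performed by Eurofins KinaseProfiler; percent inhibition reported as mean of two independent experiments.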

In the next data set the test system is HeLa. Nature of the data set: Induction of apoptosis in human HeLa cells assessed as increase in early apoptotic cells at 20 to 40 nM incubated for 48 hrs by annexin V FITC and propidium iodide staining based flow cytometry. Format: functional, cell-based. Summed up:
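Cells were treated for 48 h, stained with FITC Annexin V and PI, and analyzed by flow cytometry to count early and late apoptotic cells.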

Data set [5] has as its target Serine/threonine-protein kinase SIK3 (Homo sapiens) (UniProt Q9Y2K2). Put plainly: Inhibition of recombinant human SIK3 (1 to 307 residues) at 1 uM using KKKVSRSGLYRSPSMPENLNRPR as substrate incubated for 40 mins in presence of [gamma-33P]-ATP by scintillation counting method relative to control.
The target of data set [6] is Ribosomal protein S6 kinase alpha-1 (Homo sapiens) (UniProt Q15418). Nature of the data set: Inhibition of recombinant human full length RSK1 at 1 uM using KKKNRTLSVA as substrate incubated for 40 mins in presence of [gamma-33P]-ATP by scintillation counting method relative to control. Summed up:
as §1

For data set [7], the target named is Ephrin type-B receptor 1 (Homo sapiens) (UniProt P54762). Nature of the data set: Inhibition of recombinant human EPhB1 (564 to end residues) at 1 uM using KVEKIGEGTYGVVYK as substrate incubated for 40 mins in presence of [gamma-33P]-ATP by scintillation counting method relative to control.
Data set [8] has as its target Serine/threonine-protein kinase MRCK alpha (Homo sapiens) (UniProt Q5VT25). Put plainly: Inhibition of recombinant human MRCKalpha (1 to 473 residues) at 1 uM using KKRNRTLTV as substrate incubated for 40 mins in presence of [gamma-33P]-ATP by scintillation counting method relative to control.
Data set [9] concerns the target MAPK/MAK/MRK overlapping kinase (Homo sapiens) (UniProt Q9UQ07). Nature of the data set: Inhibition of recombinant human MOK (1 to 343 residues) at 1 uM using RSRSRSRSRSRSRSR as substrate incubated for 40 mins in presence of [gamma-33P]-ATP by scintillation counting method relative to control.
Data set [10] deals with Serine/threonine-protein kinase PAK 1 (Homo sapiens) (UniProt Q13153). Put plainly: Inhibition of recombinant human PAK1 (150 to end residues) at 1 uM using RRRLSFAEPG as substrate incubated for 40 mins in presence of [gamma-33P]-ATP by scintillation counting method relative to control.
Chain of Serine/threonine-protein kinase PAK 1 (Homo sapiens) (Q13153 whole entry): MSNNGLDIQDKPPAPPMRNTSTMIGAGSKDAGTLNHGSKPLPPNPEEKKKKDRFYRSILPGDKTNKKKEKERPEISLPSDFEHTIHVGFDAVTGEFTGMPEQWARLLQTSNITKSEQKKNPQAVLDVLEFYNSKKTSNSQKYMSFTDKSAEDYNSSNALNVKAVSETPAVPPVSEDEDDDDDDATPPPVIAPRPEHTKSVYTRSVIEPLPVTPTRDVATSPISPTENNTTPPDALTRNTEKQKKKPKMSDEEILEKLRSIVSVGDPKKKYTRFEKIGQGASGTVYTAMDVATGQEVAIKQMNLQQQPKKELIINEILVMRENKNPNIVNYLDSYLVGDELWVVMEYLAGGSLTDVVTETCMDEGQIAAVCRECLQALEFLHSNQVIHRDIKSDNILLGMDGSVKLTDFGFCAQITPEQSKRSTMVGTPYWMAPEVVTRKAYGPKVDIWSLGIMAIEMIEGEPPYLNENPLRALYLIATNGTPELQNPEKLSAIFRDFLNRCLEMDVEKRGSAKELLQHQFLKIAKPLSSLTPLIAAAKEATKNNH
The target of data set [11] is Tyrosine-protein kinase Lyn (Homo sapiens) (UniProt P07948). Put plainly: Inhibition of recombinant human full length LYN at 1 uM using poly(Glu, Tyr) 4:1 as substrate incubated for 40 mins in presence of [gamma-33P]-ATP by scintillation counting method relative to control.
Data set [12] addresses Tyrosine-protein kinase CSK (Homo sapiens) (UniProt P41240). Nature of the data set: Inhibition of recombinant full length human CSK at 1 uM using poly(Glu, Tyr) 4:1 as substrate incubated for 40 mins in presence of [gamma-33P]-ATP by scintillation counting method relative to control. The method, boiled down:
as §1

The target in data set [13] is Calcium/calmodulin-dependent protein kinase type 1G (Homo sapiens) (UniProt Q96NX5). Put plainly: Inhibition of recombinant full length human CAMKIgamma at 1 uM using KKLRRTLSFAEPG as substrate incubated for 40 mins in presence of [gamma-33P]-ATP by scintillation counting method relative to control. The method, boiled down:
as §2

Data set [14] deals with Serine/threonine-protein kinase VRK2 (Homo sapiens) (UniProt Q86Y07). Put plainly: Inhibition of recombinant human VRK2 (1 to 336 residues) at 1 uM using casein as substrate incubated for 40 mins in presence of [gamma-33P]-ATP by scintillation counting method relative to control. The method, boiled down:
as §1

For data set [15], the system named is Mast/stem cell growth factor receptor Kit (Homo sapiens), P10721 [V654A]. Nature of the data set: Inhibition of recombinant human c-KIT V654A mutant (544 to end residues) at 1 uM using GGMEDIYFEFMGG as substrate incubated for 40 mins in presence of [gamma-33P]-ATP by scintillation counting method relative to control. The method, boiled down:
as §1

A short description of data set [16]: Half life in Sprague-Dawley rat at 10 mg/kg, po by HPLC-MS analysis. The data set is classed as ADME, organism-based. To be noted: in vivo. The method, boiled down: (§3)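 Rats fitted with jugular vein catheters for serial blood sampling. Compound dissolved in saline with 5% (v/v) DMSO and given as a single 10 mg/kg dose iv or po after an overnight fast, n = 5 per group. Plasma isolated at once and measured by HPLC with tandem MS detection. Parameters derived by noncompartmental fitting.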

Data set [17] has as its target Mitogen-activated protein kinase 1 (Homo sapiens) (UniProt P28482). Put plainly: Inhibition of recombinant human full length MAPK2 at 1 uM using myelin basic protein as substrate incubated for 40 mins in presence of [gamma-33P]-ATP by scintillation counting method relative to control. The method, boiled down: as §1
A short description of data set [18]: Clearance in Sprague-Dawley rat at 10 mg/kg, iv by HPLC-MS analysis. The data set is classed as ADME, organism-based. The settings on record: in vivo. Summed up:
as §3

Data set [19] addresses Phosphatidylinositol 3-kinase C2 domain-containing subunit gamma (Homo sapiens) (UniProt O75747). Nature of the data set: Inhibition of recombinant human PI3KC2gamma (468 to 1203 residues) at 1 uM using phosphatidylinositol as substrate incubated for 40 mins in presence of [gamma-33P]-ATP by scintillation counting method relative to control.
The test system of the next data set is MDA-MB-231. Nature of the data set: Induction of apoptosis in human MDA-MB-231 cells assessed as decrease in Bcl2 expression at 40 nM incubated for 48 hrs by Western blot analysis. Format: functional, cell-based. The method, boiled down:
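Cells were treated for 48 h, washed three times with PBS, and lysed in RIPA buffer. Immunoblots used anti-Rb, anti-phospho-Rb, anti-Ki67 and anti-Bcl-2 (each 1:1000), with β-actin as loading control.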
(A western blot detects proteins with antibodies after separation by electrophoresis.)

In data set [20] the target is Vascular endothelial growth factor receptor 2 (Homo sapiens, UniProt P35968). To be noted: HUVEC, 40 nM.

Chain of Phosphatidylinositol 3-kinase C2 domain-containing subunit gamma (Homo sapiens) (O75747 whole entry, the tested form may be a part): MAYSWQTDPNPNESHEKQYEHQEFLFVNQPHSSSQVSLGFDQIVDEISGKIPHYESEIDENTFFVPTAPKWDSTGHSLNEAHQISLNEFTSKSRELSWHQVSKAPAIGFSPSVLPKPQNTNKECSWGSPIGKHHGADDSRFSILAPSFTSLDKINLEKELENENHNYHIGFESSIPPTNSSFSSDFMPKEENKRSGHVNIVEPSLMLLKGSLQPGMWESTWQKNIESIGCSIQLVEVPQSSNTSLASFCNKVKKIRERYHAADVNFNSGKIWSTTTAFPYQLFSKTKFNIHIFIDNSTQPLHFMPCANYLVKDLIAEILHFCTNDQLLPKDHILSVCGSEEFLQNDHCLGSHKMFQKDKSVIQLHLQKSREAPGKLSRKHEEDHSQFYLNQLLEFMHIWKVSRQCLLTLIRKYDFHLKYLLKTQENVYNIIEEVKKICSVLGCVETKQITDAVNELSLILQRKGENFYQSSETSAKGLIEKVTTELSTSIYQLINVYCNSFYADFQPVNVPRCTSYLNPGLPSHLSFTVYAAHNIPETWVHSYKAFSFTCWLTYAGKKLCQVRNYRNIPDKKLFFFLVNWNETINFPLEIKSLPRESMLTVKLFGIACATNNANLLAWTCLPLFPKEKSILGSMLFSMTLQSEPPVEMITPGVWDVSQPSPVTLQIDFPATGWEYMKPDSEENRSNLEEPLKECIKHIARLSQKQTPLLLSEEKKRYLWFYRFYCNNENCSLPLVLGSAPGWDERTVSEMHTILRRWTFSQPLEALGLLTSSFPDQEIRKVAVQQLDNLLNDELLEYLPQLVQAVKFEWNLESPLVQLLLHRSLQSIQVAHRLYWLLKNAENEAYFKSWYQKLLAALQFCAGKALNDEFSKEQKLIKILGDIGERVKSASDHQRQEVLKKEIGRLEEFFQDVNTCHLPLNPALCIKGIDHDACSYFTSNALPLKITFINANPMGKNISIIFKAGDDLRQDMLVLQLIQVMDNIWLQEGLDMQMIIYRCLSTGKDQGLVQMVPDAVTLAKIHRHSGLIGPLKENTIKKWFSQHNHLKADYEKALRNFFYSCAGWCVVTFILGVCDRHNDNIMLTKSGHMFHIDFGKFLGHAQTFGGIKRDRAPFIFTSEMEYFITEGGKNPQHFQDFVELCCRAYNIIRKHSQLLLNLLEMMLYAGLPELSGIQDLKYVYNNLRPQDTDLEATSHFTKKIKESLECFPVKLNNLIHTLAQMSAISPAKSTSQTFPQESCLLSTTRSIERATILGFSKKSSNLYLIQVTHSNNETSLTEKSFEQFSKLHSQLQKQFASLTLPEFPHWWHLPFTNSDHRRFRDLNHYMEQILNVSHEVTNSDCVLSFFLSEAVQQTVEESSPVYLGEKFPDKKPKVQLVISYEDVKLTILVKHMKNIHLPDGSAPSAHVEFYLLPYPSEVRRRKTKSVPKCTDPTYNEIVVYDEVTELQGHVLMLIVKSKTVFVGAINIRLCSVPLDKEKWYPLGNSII
Chain of MAPK/MAK/MRK overlapping kinase (Homo sapiens) (Q9UQ07 whole entry, the tested form may be a part): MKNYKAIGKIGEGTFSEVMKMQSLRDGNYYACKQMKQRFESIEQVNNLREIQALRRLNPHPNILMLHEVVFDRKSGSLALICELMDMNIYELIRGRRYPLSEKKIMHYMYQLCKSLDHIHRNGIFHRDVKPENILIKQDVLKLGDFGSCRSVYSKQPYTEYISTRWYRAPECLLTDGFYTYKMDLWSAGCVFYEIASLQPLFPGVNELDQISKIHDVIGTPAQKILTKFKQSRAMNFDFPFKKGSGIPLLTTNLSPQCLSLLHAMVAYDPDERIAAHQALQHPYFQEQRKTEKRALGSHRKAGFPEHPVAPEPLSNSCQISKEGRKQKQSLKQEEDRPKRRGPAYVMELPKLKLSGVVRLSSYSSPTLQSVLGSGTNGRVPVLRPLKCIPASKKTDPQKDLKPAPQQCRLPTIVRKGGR
Chain of Serine/threonine-protein kinase VRK2 (Homo sapiens) (Q86Y07 whole entry, the tested form may be a part): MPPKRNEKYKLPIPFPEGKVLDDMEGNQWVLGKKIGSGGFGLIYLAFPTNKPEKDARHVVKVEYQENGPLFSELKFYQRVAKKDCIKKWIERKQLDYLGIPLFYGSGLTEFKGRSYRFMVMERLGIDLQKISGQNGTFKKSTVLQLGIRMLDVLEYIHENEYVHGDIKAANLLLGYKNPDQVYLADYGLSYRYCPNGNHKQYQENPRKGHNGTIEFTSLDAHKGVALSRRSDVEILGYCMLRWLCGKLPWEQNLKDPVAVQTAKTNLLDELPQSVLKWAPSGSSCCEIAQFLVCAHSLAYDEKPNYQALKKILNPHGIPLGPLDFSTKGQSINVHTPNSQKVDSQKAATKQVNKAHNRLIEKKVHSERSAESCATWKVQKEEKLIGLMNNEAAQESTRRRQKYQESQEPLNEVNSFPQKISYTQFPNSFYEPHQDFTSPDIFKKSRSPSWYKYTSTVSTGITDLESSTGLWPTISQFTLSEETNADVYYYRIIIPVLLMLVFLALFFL
Chain of Tyrosine-protein kinase CSK (Homo sapiens) (P41240 2-450 limits assumed): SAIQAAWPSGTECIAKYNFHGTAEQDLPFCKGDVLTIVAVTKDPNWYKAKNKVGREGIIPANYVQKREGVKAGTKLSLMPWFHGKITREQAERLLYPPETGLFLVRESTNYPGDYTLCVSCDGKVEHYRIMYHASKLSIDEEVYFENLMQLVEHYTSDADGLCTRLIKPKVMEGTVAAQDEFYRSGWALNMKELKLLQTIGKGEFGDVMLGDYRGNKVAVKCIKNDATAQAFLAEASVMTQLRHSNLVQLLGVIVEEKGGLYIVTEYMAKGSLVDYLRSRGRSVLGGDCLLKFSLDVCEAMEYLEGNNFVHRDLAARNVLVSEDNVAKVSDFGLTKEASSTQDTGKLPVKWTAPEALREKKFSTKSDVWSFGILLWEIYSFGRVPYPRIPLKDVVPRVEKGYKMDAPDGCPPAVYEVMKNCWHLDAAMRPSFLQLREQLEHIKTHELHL
Chain of Mast/stem cell growth factor receptor Kit (Homo sapiens), P10721 [V654A] (P10721 whole entry V654A): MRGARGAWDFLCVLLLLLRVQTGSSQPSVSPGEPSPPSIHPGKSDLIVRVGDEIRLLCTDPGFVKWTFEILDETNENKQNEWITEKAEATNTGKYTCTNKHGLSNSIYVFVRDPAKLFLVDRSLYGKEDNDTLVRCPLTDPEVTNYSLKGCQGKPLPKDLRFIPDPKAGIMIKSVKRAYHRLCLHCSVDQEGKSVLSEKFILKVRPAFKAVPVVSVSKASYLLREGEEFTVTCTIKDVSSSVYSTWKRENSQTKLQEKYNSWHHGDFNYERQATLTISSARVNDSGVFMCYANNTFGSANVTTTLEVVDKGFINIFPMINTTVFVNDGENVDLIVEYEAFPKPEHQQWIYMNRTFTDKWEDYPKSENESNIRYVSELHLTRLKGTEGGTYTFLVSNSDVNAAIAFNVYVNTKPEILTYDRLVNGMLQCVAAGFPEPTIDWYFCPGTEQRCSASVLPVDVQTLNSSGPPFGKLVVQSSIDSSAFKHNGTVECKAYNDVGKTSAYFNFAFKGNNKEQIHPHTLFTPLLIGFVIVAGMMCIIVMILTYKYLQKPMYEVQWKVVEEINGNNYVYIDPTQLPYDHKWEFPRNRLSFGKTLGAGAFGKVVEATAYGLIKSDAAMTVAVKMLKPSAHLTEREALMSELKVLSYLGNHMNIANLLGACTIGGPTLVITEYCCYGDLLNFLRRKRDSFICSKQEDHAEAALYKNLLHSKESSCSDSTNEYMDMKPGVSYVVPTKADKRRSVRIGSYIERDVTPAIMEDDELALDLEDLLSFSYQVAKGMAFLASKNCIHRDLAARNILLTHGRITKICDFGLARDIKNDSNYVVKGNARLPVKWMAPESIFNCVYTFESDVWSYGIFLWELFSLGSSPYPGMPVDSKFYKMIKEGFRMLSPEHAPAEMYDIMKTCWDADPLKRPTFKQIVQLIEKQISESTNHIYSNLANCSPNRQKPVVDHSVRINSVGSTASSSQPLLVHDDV

Consider `Cc1ccc(NC(=O)C2(C(=O)Nc3ccc(Nc4ncc(F)c(-c5cc(F)c6nc(C)n(C(C)C)c6c5)n4)cc3)CC2)cc1`, for which the inhibition amounted to 12% in [1]; 0% in data set [3]; 33% in data set [4]; 43% in data set [5]; 0% in data set [6]; 66% in data set [7]. In addition, the inhibition came out at 21% in data set [8]; 25% in data set [9]; 52% in [10]; 58% in data set [11]; 0% in data set [12]; 5% in data set [13]. The inhibition amounted to 0% in data set [14], 45% in [15], 0% in [17] and 38% in data set [19]. Further, the Activity entry in [2] is given as “Non-Toxic”. Besides, the outcome with HeLa was Active. Besides, the half-life in data set [16] was 3 h. The same compound had a clearance in data set [18] of 16.7 mL/min/kg.
`COc1cc2nccc(Oc3ccc(NC(=O)C4(C(=O)Nc5ccc(F)cc5)CC4)cc3)c2cc1OC` [CABOZANTINIB]: in the data set with MDA-MB-231, the outcome was Active. In addition, the inhibition result in data set [20] is “Active”.
